Assay results: article PMC3181126 (Journal of medicinal chemistry, 2011)
Values joined by “and” are separate entries in the source; they are usually repeats but may differ in a detail not shown here. Identical values can stand only once.

Legend:
BxPC3 cells [1] = assay: Cell viability at increasing seeding density; format: cell-based, human; conditions: 100 μM, seeding density 1 × 10^5 to 9 × 10^5
BxPC3 cells [2] = assay: Competition of compound 16 by σ2 agonists, flow cytometry; format: cell-based, human; conditions: preloading 45 min at increasing concentrations, then 16 (25 nM) 45 min
[3] = Molar extinction coefficient; format: physicochemical; conditions: EtOH solutions
Procedure, shortened: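 Absorbance spectra (200–600 nm) of test compound in EtOH at 1–100 μM, in 1 cm quartz cuvettes. ε was obtained by fitting Beer's law to absorbance at the excitation wavelength. Measurements were repeated twice.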

[4] = Fluorescence spectroscopy; format: physicochemical; conditions: for Φ (quantum yield): standard quinine sulfate; for excitation peaks (λexc): approximate values, solvent not stated
Procedure, shortened: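 Spectra taken in EtOH, CHCl3 and PBS on free bases (hydrochlorides also in EtOH/PBS), with 10 nm excitation/emission bandpass. Emission scanned 300–700 nm; excitation scanned 250–450 or 300–550 nm by compound. Quantum yield was relative to a quinine sulfate standard (reference value 0.546), with absorbance below 0.2 at 347 nm. Spectra were instrument-corrected and integrated, and a refractive-index correction applied.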

σ2 receptor = molecular target: T1, σ2 receptor (Rattus norvegicus, UniProt Q5U3Y7); assay: σ2 receptor radioligand binding, [3H]DTG with; conditions: from Ki σ1 (guinea-pig brain) and Ki σ2 (rat liver)
T1 sequence (Q5U3Y7 1-176): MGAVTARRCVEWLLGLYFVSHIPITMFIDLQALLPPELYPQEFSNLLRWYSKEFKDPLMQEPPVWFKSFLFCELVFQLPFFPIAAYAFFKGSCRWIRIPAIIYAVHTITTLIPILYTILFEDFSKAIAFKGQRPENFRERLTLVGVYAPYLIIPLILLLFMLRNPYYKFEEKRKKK

| Structure (SMILES) | ε (molar extinction coefficient) [3] [L/mol/cm] | λem ([4]; CHCl3) [nm] | λexc ([4]; CHCl3) [nm] | Φ (quantum yield) ([4]; CHCl3) | λem ([4]; EtOH, free bases) [nm] | λexc ([4]; EtOH, free bases) [nm] | Φ (quantum yield) ([4]; EtOH, free bases) | λem ([4]; PBS, free bases) [nm] | λexc ([4]; PBS, free bases) [nm] | excitation peaks (λexc) [4] | cell death versus cell density (BxPC3 cells [1]) | effect on mean fluorescence intensity of 16 (BxPC3 cells [2]) | σ2 versus σ1 selectivity (σ2 receptor) |
| --- | --- | --- | --- | --- | --- | --- | --- | --- | --- | --- | --- | --- | --- |
| COc1cccc2c1CCCC2CCCN1CCN(C2CCCCC2)CC1 (stereo not shown) [compound 1, 1-cyclohexyl-4-[3-(5-methoxy-1,2,3,4-tetrahydronaphthalen-1-yl)propyl]piperazine] |  |  |  |  |  |  |  |  |  |  | decreased cell death as the density increased | decreased the mean fluorescence intensity of 16 |  |
| COc1cccc2c1CCCC2CCCN1CCN(C2CCN(CCCCCCNc3ccc([N+](=O)[O-])c4nonc34)CC2)CC1 (stereo not shown) [compound 7, 6-[4-[4-[3-(5-Methoxy-1,2,3,4-tetrahydronaphthalen-1-yl]propyl]piperazin-1-yl]piperidino]-N-(7-nitro-2,1,3-benzoxadiazol-4-yl)hexanamine] | 14391 | 515 | 450 | 0.17 | 520 | 476 | 0.08 | 535 | 480 |  |  |  |  |
| Fc1cccc(F)c1[C@H]1CC[C@@H](N2CCN(C3CCCCC3)CC2)CC1 [compound 20, cis-1-cyclohexyl-4-[4-(2,6-difluorophenyl)cyclohexyl]piperazine] |  |  |  |  |  |  |  |  |  |  | decreased cell death as the density increased | decreased the mean fluorescence intensity of 16 |  |

Now from value to molecule, other results behind:

| ε (molar extinction coefficient) [3] [L/mol/cm] | λem ([4]; CHCl3) [nm] | λexc ([4]; CHCl3) [nm] | Φ (quantum yield) ([4]; CHCl3) | λem ([4]; EtOH, free bases) [nm] | λexc ([4]; EtOH, free bases) [nm] | Φ (quantum yield) ([4]; EtOH, free bases) | λem ([4]; PBS, free bases) [nm] | λexc ([4]; PBS, free bases) [nm] | excitation peaks (λexc) [4] | Structure (SMILES) | cell death versus cell density (BxPC3 cells [1]) | effect on mean fluorescence intensity of 16 (BxPC3 cells [2]) | σ2 versus σ1 selectivity (σ2 receptor) |
| --- | --- | --- | --- | --- | --- | --- | --- | --- | --- | --- | --- | --- | --- |
| 2600 | 490 | 346 | 0.32 | 507 | 335 | 0.29 | 510 | 340 | ~ 335 nm and ~ 450 nm | COc1cccc2c1CCCC2CCCN1CCN(C2CCN(CCCCCCNS(=O)(=O)c3cccc4c(N(C)C)cccc34)CC2)CC1 (stereo not shown) [compound 8, 5-Dimethylaonaphthalene-1-sulfonic acid 6-[4-[4-[3-(5-methoxy-1,2,3,4-tetrahydronaphthalen-1-yl)propyl]piperazin-1-yl]piperidino]hexanamide] |  |  |  |
| 6544 | 512 | 450 | 0.18 | 520 | 465 | 0.04 | 520 | 460 | ~ 335 nm and ~ 450 nm | O=[N+]([O-])c1ccc(NCCOCCOc2cccc3c2CCCC3CCCN2CCN(C3CCCCC3)CC2)c2nonc12 (stereo not shown) [compound 17, 2-[2-[5-[3-(4-Cyclohexylpiperazin-1-yl)propyl]-5,6,7,8-tetrahydronaphthalen-1-yloxy]ethoxy]-N-(7-nitro-2,1,3-benzoxadiazol-4-yl)ethanamine] |  |  |  |
| 4000 | 490 | 340 | 0.30 | 507 | 335 | 0.20 | 485 | 345 |  | CN(C)c1cccc2c(S(=O)(=O)NCCCCCCOc3cccc4c3CCCC4CCCN3CCN(C4CCCCC4)CC3)cccc12 (stereo not shown) [compound 18, 5-Dimethylaonaphthalene-1-sulfonic acid 6-[5-[3-(4-cyclohexylpiperazin-1-yl)propyl]-5,6,7,8-tetrahydronaphthalen-1-yloxy]hexanamide] |  |  | did not show any σ2 versus σ1 selectivity |
